# According to ChEMBL document CHEMBL1649109, “Antiparasitic activities and toxicities of individual enantiomers of the 8-aminoquinoline 8-[(4-amino-1-methylbutyl)amino]-6-methoxy-4-methyl-5-[3,4-dichlorophenoxy]quinoline succinate” (Antimicrob Agents Chemother, 2008):
# Calls of active or inactive are those of the source. The rule behind the calls is not given here.
# Assays:
# [1] = system: Leishmania donovani; test: Antileishmanial activity against Leishmania donovani HU3 infected in mouse assessed as inhibition of parasite burden at 45 mg/kg/day, sc for 5 days administered 7 days post-infection measured 14 days post-infection; type: functional, organism-based
# How it was run: (§1)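 Mice infected intravenously with 1 × 10^7 L. donovani (MHOM/ET/67/HU3) amastigotes. Starting 7 days post-infection, sodium stibogluconate was given subcutaneously once daily for 5 days, with doses expressed as SbV. Mice were killed 14 days post-infection. Parasite burdens were counted on liver impression smears and compared with an untreated control group. ED50 was obtained by linear regression.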
# [2] = system: Leishmania donovani; test: Antileishmanial activity against Leishmania donovani HU3 infected in mouse assessed as inhibition of parasite burden at 15 mg/kg/day, sc for 5 days administered 7 days post-infection measured 14 days post-infection; type: functional, organism-based; how it was run: as §1
# [3] = system: Leishmania donovani; test: Antileishmanial activity against Leishmania donovani HU3 infected in mouse assessed as inhibition of parasite burden at 5 mg/kg/day, sc for 5 days administered 7 days post-infection measured 14 days post-infection; type: functional, organism-based; how it was run: as §1
# [4] = system: Leishmania donovani; test: Antileishmanial activity against Leishmania donovani HU3 infected in mouse assessed as inhibition of parasite burden administered subcutaneously once daily for 5 days after 7 days post-infection measured 14 days post-infection; type: functional, organism-based; how it was run: as §1
# [5] = system: Leishmania donovani; test: Antileishmanial activity against Leishmania donovani HU3 infected in mouse assessed as inhibition of parasites in liver at 100 mg/kg/day, po treated for 5 days administered 7 days postinfection measured after 14 days; type: functional
# How it was run: (§2)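 L. donovani HU3 amastigotes, 1 × 10^7 given IV to mice. From day 7 post-infection, dosed orally once daily for 5 days in 0.25% methylcellulose-10% ethanol; reference stibogluconate given SC. Mice killed at day 14 post-infection. Parasite burden counted on liver impression smears against untreated controls. ED50 from linear regression, with 95% confidence limits.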
# [6] = system: Plasmodium berghei; test: Antimalarial activity against Plasmodium berghei KBG-173 infected in Swiss(CD-1) mouse assessed as mean survival time at 0.25 mg/kg/day, po treated for 3 days; type: functional
# How it was run: (§3)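 CD-1 mice, 5 weeks old, male or female, groups of five, infected with 5 × 10^4 P. berghei KBG-173 parasitized erythrocytes. Drug in 0.5% hydroxyethylcellulose/0.1% Tween 80, given orally once daily on days 3, 4 and 5 post-infection. Parasitemia from blood films on day +6. Read-out also includes increase in mean survival time over controls and survivors at day +34.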
# [7] = system: Plasmodium berghei; test: Antimalarial activity against Plasmodium berghei KBG-173 infected in Swiss(CD-1) mouse assessed as mean survival time at 1 mg/kg/day, po treated for 3 days; type: functional; how it was run: as §3
# [8] = system: Plasmodium berghei; test: Antimalarial activity against Plasmodium berghei KBG-173 infected in Swiss(CD-1) mouse assessed as survival at 0.25 mg/kg/day, po treated for 3 days measured on day 34; type: functional, organism-based; how it was run: as §3
# [9] = system: Plasmodium berghei; test: Antimalarial activity against Plasmodium berghei KBG-173 infected in Swiss(CD-1) mouse assessed as survival at 1 mg/kg/day, po treated for 3 days measured on day 34; type: functional, organism-based; how it was run: as §3
# [10] = system: Mus musculus; test: Toxicity in Plasmodium berghei KBG-173 infected Swiss(CD-1) mouse at 64 mg/kg/day, po treated for 3 days; type: organism-based; design: route oral; conditions: in vivo, 72 h
# How it was run: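 CD-1 mice infected with 5 × 10^4 P. berghei KBG-173 parasitized erythrocytes. Drug in 0.5% hydroxyethylcellulose/0.1% Tween 80, given orally on days 3-5 post-infection, 7 mice per dose. Blood films on day +6 and weekly to day +60. Mortality tabulated for 60 days; blood-film-negative survivors counted as cured.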
# [11] = system: Pneumocystis carinii; test: Antimicrobial activity against Pneumocystis carinii infected BALB/c mouse at 1.3 mg/kg/day, po after 21 days administered 4 weeks postinfection by Giemsa staining method; type: functional, organism-based
# How it was run: (§4)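 Female BALB/c mice, 6-8 weeks, immunosuppressed with dexamethasone […] in drinking water, then inoculated transtracheally with 10^6 P. carinii. From 4 weeks post-inoculation, drug given in drinking water for 3 weeks, 10 mice/group, intake monitored. Lung impression smears stained with Giemsa or methenamine silver, read blinded. Graded 0-5 on a log scale; group mean ± SE.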
# [12] = system: Pneumocystis carinii; test: Antimicrobial activity against Pneumocystis carinii infected BALB/c mouse at 0.25 mg/kg/day, po after 21 days administered 4 weeks postinfection by Giemsa staining method; type: functional, organism-based; how it was run: as §4
# [13] = system: Pneumocystis carinii; test: Antimicrobial activity against Pneumocystis carinii infected BALB/c mouse at 1.3 mg/kg/day, po after 21 days administered 4 weeks postinfection by Giemsa staining; type: functional, organism-based; how it was run: as §4
# [14] = system: Pneumocystis carinii; test: Antimicrobial activity against Pneumocystis carinii infected BALB/c mouse at 0.25 mg/kg/day, po after 21 days administered 4 weeks postinfection by methenamine silver nitrate staining method; type: functional, organism-based; how it was run: as §4
# [15] = system: Pneumocystis carinii; test: Antimicrobial activity against Pneumocystis carinii infected BALB/c mouse at 0.1 mg/kg/day, po after 21 days administered 4 weeks postinfection by methenamine silver nitrate staining method; type: functional, organism-based
# [16] = system: Canis familiaris; test: Toxicity in Beagle dog assessed as survival at 6.4 mg/kg/day, po after 4 days; type: organism-based, Canis lupus familiaris; design: route oral; conditions: in vivo, 96 h
# How it was run: (§5)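 Beagle dogs, 8-9 months old, given drug as bulk powder in gelatin capsules orally on days 1-4, at 0.0116 mmol/kg/day as base. Daily clinical observation. Methemoglobin measured by co-oximetry from jugular or cephalic blood, predose on days 1, 2 and 4, then through day 29.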
# [17] = system: Canis familiaris; test: Toxicity in Beagle dog assessed as survival at 6.7 mg/kg/day, po after 4 days; type: organism-based, Canis lupus familiaris; design: route oral; conditions: in vivo, 96 h; how it was run: as §5
# [18] = system: Canis familiaris; test: Toxicity in Beagle dog assessed as survival at 5.3 mg/kg/day, po after 4 days; type: organism-based, Canis lupus familiaris; design: route oral; conditions: in vivo, 96 h; how it was run: as §5
# [19] = system: Canis familiaris; test: Toxicity in Beagle dog assessed as increase in methemoglobin level at 6.4 mg/kg/day, po between 7 to 11 days; type: organism-based, Canis lupus familiaris; design: route oral; conditions: in vivo; how it was run: as §5
# [20] = system: Leishmania donovani; test: Antileishmanial activity against Leishmania donovani HU3 infected in mouse assessed as inhibition of parasites in liver at 10 mg/kg/day, po treated for 5 days administered 7 days postinfection measured after 14 days post-infection; type: functional; how it was run: as §2
# [21] = system: Leishmania donovani; test: Antileishmanial activity against Leishmania donovani HU3 infected in mouse assessed as inhibition of parasites in liver at 5 mg/kg/day, po treated for 5 days administered 7 days postinfection measured after 14 days post-infection; type: functional; how it was run: as §2
# [22] = system: Leishmania donovani; test: Antileishmanial activity against Leishmania donovani HU3 infected in mouse assessed as inhibition of parasites in liver at 0.4 mg/kg/day, po treated for 5 days administered 7 days postinfection measured after 14 days post-infection; type: functional; how it was run: as §2
# [23] = system: Plasmodium berghei; test: Antimalarial activity against Plasmodium berghei KBG-173 infected in Swiss(CD-1) mouse assessed as parasitemia at 1 mg/kg/day, po treated for 3 days measured on day 6
# [24] = system: Plasmodium berghei; test: Antimalarial activity against Plasmodium berghei KBG-173 infected in Swiss(CD-1) mouse assessed as parasitemia at 0.25 mg/kg/day, po treated for 3 days measured on day 6
compound,measurement,setting,value
Sodium stibogluconate,inhibition,[1],99.3%
same,inhibition,[2],59.4%
same,inhibition,[3],13.8%
same,ED50,[4],27.7 mg/kg
same,ED90,[4],> 45 mg/kg
COc1cc(NC(C)CCCN)c2nccc(C)c2c1Oc1ccc(Cl)c(Cl)c1.O=C(O)CCC(=O)O (racemic),inhibition in vivo at 100 mg/kg/day,[5],99%
same,MST,[6],11.6 days
same,MST,[7],10.2 days
same,Activity,[8],Active
same,Activity,[9],Active
same,Activity,[10],Toxic
same,Activity,[11],Active
same,Activity,[12],Active
same,Activity,[13],Active
same,Activity,[14],Active
same,Activity,[15],Active
same,Activity,[16],Non-toxic
same,Activity,[17],Non-toxic
same,Activity,[18],Non-toxic
same,Activity,[19],Toxic
same,inhibition in vivo at 10 mg/kg/day,[20],99.8%
same,inhibition in vivo at 5 mg/kg/day,[21],99.2%
same,inhibition in vivo at 0.4 mg/kg/day,[22],34.1%
same,Activity,[23],0.1%
same,Activity,[24],4.8%
